Experimental data: PMC9292215 (Clinical Pharmacology and Therapeutics, 2021)

How the values were obtained:
[1] = Plasma pharmacokinetics of BIA 10-2474 and metabolites; format: in vivo, human; details: for AUC(0-t) / AUC / clearance / Cmax / half-life / Tmax / AUC(0-inf) / concentration at 10 day: human, plasma, oral; for AUC(0-t): AUC0–t; for AUC: AUC0–τ; for clearance: CL
[2] = system: anandamide (AEA); assay: Plasma anandamide; format: in vivo, human; details: for AEA AUC0–24: Day 1; for AEA AUC0–τ: Day 10
How it was run: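 In a double-blind, placebo-controlled multiple-dose part, healthy adult men and women in groups of eight (six active, two placebo) took oral test compound once daily for 10 days. They fasted at least 8 h before and 1 h after dosing. Plasma anandamide AUCs were taken on Days 1 and 10, with a Day 10/Day 1 ratio. Data are mean (CV%); tmax is median (range).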

[3] = 10 mg, 10 mg once daily, Day 10
[4] = 20 mg, 20 mg once daily, Day 10

Compound: CN(C(=O)n1cnc(-c2ccc[n+]([O-])c2)c1)C1CCCCC1 [BIA 10-2474, 3-(1-(cyclohexyl(methyl)carbamoyl)-1H-imidazol-4-yl)pyridine 1-oxide]
- AUC(0-t) ([1]; 5 mg, 5 mg once daily, Day 1): 0.695 µg·h/mL
- AUC ([1]; 5 mg, 5 mg once daily, Day 1): 0.708 µg·h/mL
- AUC ([1]; 5 mg, 5 mg once daily, Day 10): 0.909 µg·h/mL
- clearance ([1]; 5 mg, 5 mg once daily, Day 1): 125 mL/min
- clearance ([1]; 5 mg, 5 mg once daily, Day 10): 101 mL/min
- clearance ([1]; 5 mg, single dose 5 mg): 114 mL/min
- Cmax ([1]; 5 mg, 5 mg once daily, Day 1): 0.0762 µg/mL
- Cmax ([1]; 5 mg, 5 mg once daily, Day 10): 0.0857 µg/mL
- half-life ([1]; 5 mg, t1/2, 5 mg once daily, Day 1): 6.4 h
- half-life ([1]; 5 mg, t1/2, 5 mg once daily, Day 10): 7.87 h
- half-life ([1]; 5 mg, t1/2, single dose 5 mg): 6.57 h
- Tmax ([1]; 5 mg, 5 mg once daily, Day 1): 2 h
- Tmax ([1]; 5 mg, 5 mg once daily, Day 10): 2 h
- AUC(0-inf) ([1]; 10 mg): 1.61 µg·h/mL
- concentration at 10 day ([1]; 10 mg): 0.0319 µg/mL
- AUC(0-t) ([1]; 10 mg, 10 mg once daily, Day 1): 1.39 µg·h/mL
- AUC(0-t) ([1]; 10 mg, single dose 10 mg): 1.44 µg·h/mL
- AUC ([1]; 10 mg, 10 mg once daily, Day 1): 1.39 µg·h/mL
- AUC [1, 3]: 2.2 µg·h/mL
- clearance ([1]; 10 mg, 10 mg once daily, Day 1): 116 mL/min
- clearance [1, 3]: 80.3 mL/min
- clearance ([1]; 10 mg, single dose 10 mg): 112 mL/min
- Cmax ([1]; 10 mg, 10 mg once daily, Day 1): 0.143 µg/mL
- Cmax [1, 3]: 0.19 µg/mL
- Cmax ([1]; 10 mg, single dose 10 mg): 0.146 µg/mL
- half-life ([1]; 10 mg, t1/2, 10 mg once daily, Day 1): 7.12 h
- half-life ([1]; 10 mg, t1/2, 10 mg once daily, Day 10): 9.09 h
- half-life ([1]; 10 mg, t1/2, single dose 10 mg): 7.01 h
- Tmax ([1]; 10 mg, 10 mg once daily, Day 1): 2 h
- Tmax [1, 3]: 2 h
- Tmax ([1]; 10 mg, single dose 10 mg): 3 h
- AUC(0-inf) ([1]; 20 mg): 4.17 µg·h/mL
- concentration at 10 day ([1]; 20 mg): 0.0692 µg/mL
- AUC(0-t) ([1]; 20 mg, 20 mg once daily, Day 1): 2.98 µg·h/mL
- AUC(0-t) ([1]; 20 mg, single dose 20 mg): 4.07 µg·h/mL
- AUC ([1]; 20 mg, 20 mg once daily, Day 1): 2.98 µg·h/mL
- AUC [1, 4]: 4.65 µg·h/mL
- clearance ([1]; 20 mg, 20 mg once daily, Day 1): 100 mL/min
- clearance [1, 4]: 72.2 mL/min
- clearance ([1]; 20 mg, single dose 20 mg): 81.2 mL/min
- Cmax ([1]; 20 mg, 20 mg once daily, Day 1): 0.29 µg/mL
- Cmax [1, 4]: 0.396 µg/mL
- Cmax ([1]; 20 mg, single dose 20 mg): 0.308 µg/mL
- half-life ([1]; 20 mg, t1/2, 20 mg once daily, Day 1): 7.74 h
- half-life ([1]; 20 mg, t1/2, 20 mg once daily, Day 10): 10.2 h
- half-life ([1]; 20 mg, t1/2, single dose 20 mg): 8.7 h
- Tmax ([1]; 20 mg, 20 mg once daily, Day 1): 1.5 h
- Tmax [1, 4]: 2 h
- Tmax ([1]; 20 mg, single dose 20 mg): 2 h
- AUC(0-t) ([1]; 50 mg, 50 mg once daily, Day 1): 7.77 µg·h/mL
- AUC ([1]; 50 mg, 50 mg once daily, Day 1): 7.77 µg·h/mL
- clearance ([1]; 50 mg, 50 mg once daily, Day 1): 94.7 mL/min
- Cmax ([1]; 50 mg, 50 mg once daily, Day 1): 0.667 µg/mL
- half-life ([1]; 50 mg, t1/2, 50 mg once daily, Day 1): 8.67 h
- Tmax ([1]; 50 mg, 50 mg once daily, Day 1): 2 h
- time to steady state ([1]; once-daily administration, visual inspection of Ctrough): 5 to 6 days
- V/F ([1]; single dose 1.25 mg): 87.8 (30.4) L
- V/F ([1]; single dose 2.5 mg): 79.0 (29.0) L
- V/F ([1]; single dose 5 mg): 64.6 (23.0) L
- V/F ([1]; single dose 10 mg): 66.9 (29.8) L
- V/F ([1]; single dose 20 mg): 61.3 (19.0) L
- V/F ([1]; single dose 40 mg): 73.2 (28.3) L
- V/F ([1]; single dose 100 mg): 57.0 (16.3) L
- decrease of exposure in the presence of food ([1]; single oral 40 mg): ~ 15%
- AEA Ratio (AUCD10/D1) ([2]; 2.5 mg once daily): 1.27
- AEA AUC0–24 ([2]; 2.5 mg once daily): 42.8 (17.1) ng⋅hour/mL
- AEA AUC0–τ ([2]; 2.5 mg once daily): 54.2 (9.41) ng⋅hour/mL
- AEA Ratio (AUCD10/D1) ([2]; 5 mg once daily): 1.25
- AEA AUC0–24 ([2]; 5 mg once daily): 44.9 (23.4) ng⋅hour/mL
- AEA AUC0–τ ([2]; 5 mg once daily): 56.3 (17.7) ng⋅hour/mL
- AEA Ratio (AUCD10/D1) ([2]; 10 mg once daily): 1.16
- AEA AUC0–24 ([2]; 10 mg once daily): 52.2 (19.3) ng⋅hour/mL
- AEA AUC0–τ ([2]; 10 mg once daily): 60.8 (17.9) ng⋅hour/mL
- AEA Ratio (AUCD10/D1) ([2]; 20 mg once daily): 1.22
- AEA AUC0–24 ([2]; 20 mg once daily): 51.2 (19.6) ng⋅hour/mL
- AEA AUC0–τ ([2]; 20 mg once daily): 62.8 (21.7) ng⋅hour/mL
- BIA 10-2474 plasma exposure giving relevant AEA increases ([2]; achieved with 10 mg/day): around 1,500 ng⋅h/mL
- AEA AUC0–t ([2]; single dose 0.25 mg): 27.5 (34.1) ng⋅hour/mL
- AEA AUC0–t ([2]; single dose 1.25 mg): 68.0 (13.1) ng⋅hour/mL
- AEA AUC0–t ([2]; single dose 2.5 mg): 101 (17.2) ng⋅hour/mL
- AEA AUC0–t ([2]; single dose 5 mg): 109 (11.2) ng⋅hour/mL
- AEA AUC0–t ([2]; single dose 10 mg): 137 (8.92) ng⋅hour/mL
- AEA AUC0–t ([2]; single dose 20 mg): 149 (6.20) ng⋅hour/mL
- AEA AUC0–t ([2]; single dose 40 mg): 160 (26.42) ng⋅hour/mL
- AEA AUC0–t ([2]; single dose 100 mg): 188 (22.4) ng⋅hour/mL
- increase in plasma AEA AUC compared with placebo ([2]; single dose 100 mg): 12.5 fold
- return of AEA to baseline ([2]; single doses): > 72 hours post dose
